Measurements as given in ChEMBL document CHEMBL4251617, “Synthesis and anticancer activity of novel water soluble benzimidazole carbamates” (Eur J Med Chem, 2018).
Values after ≈ are worked out from the molar mass of the structure shown. Active and inactive are the calls of the source. No cut-off for these calls is given here.

Legend:
[1] = Selectivity ratio of EC50 for cytotoxicity against human PC3M cells to EC50 for cytotoxicity against human PC3MLN4 cells; format: functional
[2] = Cytotoxicity against human PC3MLN4 cells assessed as reduction in cell viability after 48 hrs by cyquant reagent based fluorescence spectrometric assay; format: functional
Outline: (§1)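 3 X 10^5 cells per well seeded overnight, then exposed 48 hr. Cells harvested, washed, frozen at -80 °C overnight, thawed, and CyQuant reagent added with fluorescence read at 485 nm. Survival as % of vehicle-treated cells. EC50 (50% survival reduction) by median-dose effect analysis.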

PC-3M = assay: Cytotoxicity against human PC3M cells assessed as reduction in cell viability after 48 hrs by cyquant reagent based fluorescence spectrometric assay; format: functional; outline: as §1
[3] = Cytotoxicity against human PC3MLN4 cells assessed as cell viability at 10 uM after 72 hrs by MTT assay relative to control; format: functional; details: read-out: Activity
A549 [4] = assay: Cytotoxicity against human A549 cells assessed as cell viability at 1 uM after 72 hrs by MTT assay relative to control; format: functional; details: A549, 72 h, read-out: Activity
PC-3 [5] = assay: Cytotoxicity against human PC3 cells assessed as cell viability at 10 uM after 72 hrs by MTT assay relative to control; format: functional; details: PC-3, 72 h, read-out: Activity
[6] = Cytotoxicity against human PC3MLN4 cells assessed as cell viability at 1 uM after 72 hrs by MTT assay relative to control; format: functional; details: read-out: Activity
A549 [7] = assay: Cytotoxicity against human A549 cells assessed as cell viability at 10 uM after 72 hrs by MTT assay relative to control; format: functional; details: A549, 72 h, read-out: Activity
PC-3 [8] = assay: Cytotoxicity against human PC3 cells assessed as cell viability at 1 uM after 72 hrs by MTT assay relative to control; format: functional; details: PC-3, 72 h, read-out: Activity
Mus musculus = assay: Toxicity in nude mouse xenografted with human PC3MLN4 cells assessed as reduction in body weight at 30 mg/kg, ip administered every other day 3 times per week for 2 weeks measured 3 times per week during compound dosing relative to control; format: organism-based; set-up: scale not given: the % may be the effect or the level left; details: in vivo, 336 h
Outline: (§2)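 PC3MLN4 cells (1 X 10^6) in growth factor reduced Matrigel/HBSS injected subcutaneously between the scapulae of athymic nude mice. Dosing began day 13 at tumor volume about 35 mm3. Randomized groups of 4-5 mice got 30 mg/kg IP in 5% DMSO/HBSS, or vehicle alone. Tumor (calipers) and body weight measured on dosing days and 3 days after last dose. Mean ± SEM, t-test.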

NCI-H157 = assay: Cytotoxicity against human NCI-H157 cells assessed as reduction in cell viability after 72 hrs by MTT assay; format: functional, cell-based; details: NCI-H157, 72 h
Outline: (§3)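 Cells seeded per well at 5 X 10^3 (PC3MLN4, A549, Calu1, H157, A549-TR), 6 X 10^3 (PC3) or 8 X 10^3 (SKOV3). SKOV3 grown in McCoy's 5A, others in RPMI-1640, 10% FBS. Next day 2X drug added, 3.2 nM-50 µM five-fold dilutions, 72 hr.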

Homo sapiens [9] = organism: Homo sapiens; assay: Disruption of microtubule dynamics in human PC3MLN4 cells at 1 uM after 48 hrs by immunofluorescence microscopic method; format: cell-based
Outline: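 PC3MLN4 cells on coverslips were treated 48 hr at 1 µM. They were fixed in 4% PFA 15 min and permeabilized in 0.2% Triton X-100 8 min. Blocking was 2% goat serum/2% BSA 1 hr. Anti-α-tubulin 1:200 for 1 hr was followed by Alexa Fluor 488 secondary 1:400 for 45 min, with DAPI 500 nM counterstain and imaging at 100X and 200X.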

[10] = Kinetic solubility in pH 7.4 PBS buffer sonicated for 30 mins by HPLC-UV method
Calu-1 = assay: Cytotoxicity against human Calu1 cells assessed as reduction in cell viability after 72 hrs by MTT assay; format: functional, cell-based; details: Calu-1, 72 h; outline: as §3
A549/TR = assay: Cytotoxicity against human A549/TR cells assessed as reduction in cell viability after 72 hrs by MTT assay; format: functional, cell-based; outline: as §3
Homo sapiens [11] = organism: Homo sapiens; assay: Cell cycle arrest in human PC3MLN4 cells assessed as accumulation at G2/M phase at 1 uM after 24 hrs by propidium iodide staining based flow cytometry; format: functional
Outline: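 PC3MLN4 cells seeded 3 X 10^5/well, next day treated 24 hr at 1 µM, nocodazole 1 µM as control. Floating and adherent cells pooled, fixed in cold 70% ethanol 30 min, then PI plus RNase A for 30 min. 15 X 10^3 cells acquired by FACS. G1/S/G2 fractions from Dean-Jett-Fox fit.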

[12] = Antitumor activity against human PC3MLN4 cells xenografted in nude mouse assessed as reduction in tumor volume at 30 mg/kg, ip administered every other day 3 times per week for 2 weeks; format: functional; outline: as §2
Homo sapiens [13] = organism: Homo sapiens; assay: Upregulation of Cyclin-B1 protein expression in human PC3MLN4 cells at 1 uM after 24 hrs by Western blot method; format: functional, cell-based
Outline: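 PC3MLN4 cells were treated 24 hr and lysed in 50 mM Tris pH 7.5, 150 mM NaCl, 10 mM NaF, 0.5% NP40 with protease inhibitors. Equal protein (BCA) was run on SDS-PAGE and transferred to nitrocellulose, then blocked in 5% milk/TBST. Blots were probed for cyclin B1 with GAPDH as loading control, using HRP secondary and ECL.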

PC-3 [14] = assay: Cytotoxicity against human PC3 cells assessed as reduction in cell viability after 72 hrs by MTT assay; format: functional, cell-based; details: PC-3, 72 h; outline: as §3
SK-OV-3 = assay: Cytotoxicity against human SKOV3 cells assessed as reduction in cell viability after 72 hrs by MTT assay; format: functional, cell-based; details: SK-OV-3, 72 h; outline: as §3
A549 [15] = assay: Cytotoxicity against human A549 cells assessed as reduction in cell viability after 72 hrs by MTT assay; format: functional, cell-based; details: A549, 72 h; outline: as §3
[16] = Cytotoxicity against human PC3MLN4 cells assessed as reduction in cell viability after 72 hrs by MTT assay; format: functional, cell-based; outline: as §3
physchem = details: PBS buffer, pH 7.4

| Structure (SMILES) | viability at 10 µM [3] [%] | viability at 1 µM (A549 [4]) [%] | viability at 10 µM (PC-3 [5]) [%] | viability at 1 µM [6] [%] | viability at 10 µM (A549 [7]) [%] | viability at 1 µM (PC-3 [8]) [%] | also measured |
| --- | --- | --- | --- | --- | --- | --- | --- |
| CCCSc1ccc2[nH]c(NC(=O)OC)nc2c1 [ALBENDAZOLE] | – | – | – | – | – | – | Ratio EC50 [1]: 2; EC50 [2]: 0.58 µM; EC50 (PC-3M): 1.15 µM |
| CCCSc1ccc2[nH]c(NC(=O)OC3COC3)nc2c1 | 83.8 | 73.2 | 84.5 | 88.3 | 79.2 | 95.2 | – |
| CCCSc1ccc2[nH]c(NC(=O)OCCN(C)C)nc2c1 | 42.8 | 75.5 | 37.9 | 92.7 | 51.8 | 82.5 | – |
| CN(C)CCOC(=O)Nc1nc2cc(C(=O)c3ccccc3)ccc2[nH]1 | 98.8 | 94.4 | 92.6 | 101 | 89.6 | 97.3 | – |
| O=C(Nc1nc2cc(C(=O)c3ccccc3)ccc2[nH]1)OC1COC1 | 66.8 | 68 | 65.5 | 70.6 | 62 | 90.9 | – |
| CN(C)CCOC(=O)Nc1nc2cc(Sc3ccccc3)ccc2[nH]1 | 36.6 | 91.8 | 35 | 98.1 | 39.2 | 88.9 | – |
| COC(=O)Nc1nc2cc(Oc3cccc(N4CCN(C)CC4)n3)ccc2[nH]1 | 74 | 87.8 | 52.1 | 83 | 72.6 | 98.1 | – |
| CN(C)CCCOC(=O)Nc1nc2cc(C(=O)c3ccc(F)cc3)ccc2[nH]1 | 91 | 85.4 | 86.5 | 87.3 | 88.1 | 105 | – |
| COC(=O)Nc1nc2cc(C(=O)c3ccccc3N(C)C3COC3)ccc2[nH]1 | 38.4 | 99 | 54.8 | 100 | 46.8 | 101 | – |
| COC(=O)Nc1nc2cc(C(=O)c3ccc(N(C)C4COC4)cc3)ccc2[nH]1 | 23.2 | 50.2 | 33.6 | 34.9 | 42.2 | 44.5 | Activity (Mus musculus): Non-Toxic; EC50 (NCI-H157): 2.4 µM; Activity (Homo sapiens [9]): Active; solubility kinetic at 0.5 h [10]: 253 µM (≈ 96.2 µg/mL); EC50 (Calu-1): 1.6 µM; EC50 (A549/TR): 3.8 µM; Activity (Homo sapiens [11]): Active; T/C [12]: 0.36; Activity (Homo sapiens [13]): Active; EC50 (PC-3 [14]): 1.6 µM; EC50 (SK-OV-3): 1 µM; EC50 (A549 [15]): 1.4 µM; EC50 [16]: 0.9 µM; solubility thermodynamic at 24 h (physchem): 361 µM (≈ 137 µg/mL) |
| COC(=O)Nc1nc2ccc(C(=O)c3ccccc3)cc2[nH]1 [MEBENDAZOLE] | – | – | – | – | – | – | Activity (Mus musculus): 5% |
| CCCSc1ccc2[nH]c(NC(=O)OCC3(C)COC3)nc2c1 | 89.7 | 83.1 | 79.2 | 87.6 | 87.6 | 87.2 | – |
| COC(=O)Nc1nc2cc(Oc3cccc(N4CCN(C)CC4)c3)ccc2[nH]1 | 33.4 | 77 | 32.2 | 86.3 | 47.5 | 73.1 | – |
| COC(=O)Nc1nc2cc(C(=O)c3cccs3)ccc2[nH]1 | – | – | – | – | – | – | Activity (Homo sapiens [9]): Active; Activity (Homo sapiens [13]): Active |
| CC(=O)O[C@H]1C(=O)[C@@]2(C)[C@H]([C@H](OC(=O)c3ccccc3)[C@]3(O)C[C@H](OC(=O)[C@H](O)[C@@H](NC(=O)c4ccccc4)c4ccccc4)C(C)=C1C3(C)C)[C@]1(OC(C)=O)CO[C@@H]1C[C@@H]2O [PACLITAXEL] | – | – | – | – | – | – | EC50 (A549/TR): 10.3 µM |
| CCCSc1ccc2[nH]c(NC(=O)OCCCN(C)C)nc2c1 | 88.6 | 83.8 | 78.2 | 86.7 | 89.9 | 95.5 | – |
| O=C(Nc1nc2cc(Sc3ccccc3)ccc2[nH]1)OC1COC1 | 79.1 | 75 | 87.8 | 80.2 | 74.8 | 107 | – |
| COC(=O)Nc1nc2cc(C(=O)c3ccccc3)ccc2[nH]1 [MEBENDAZOLE] | 24.9 | 61.5 | 35.8 | 53.9 | 50.8 | 63.4 | EC50 (NCI-H157): 3.5 µM; Activity (Homo sapiens [9]): Active; EC50 (Calu-1): 1.1 µM; EC50 (A549/TR): 1.7 µM; Activity (Homo sapiens [11]): inactive; T/C [12]: 0.31; EC50 [2]: 0.7 µM; EC50 (PC-3 [14]): 1.1 µM; EC50 (SK-OV-3): 0.5 µM; EC50 (A549 [15]): 0.9 µM; EC50 [16]: 0.5 µM; EC50 (PC-3M): 1.21 µM |
| CN(C)CCOC(=O)Nc1nc2cc(C(=O)c3ccc(F)cc3)ccc2[nH]1 | 97.2 | 89.4 | 90.9 | 84.6 | 80.4 | 91.2 | – |
| COC(=O)Nc1nc2cc(Sc3ccccc3)ccc2[nH]1 [FENBENDAZOLE] | – | – | – | – | – | – | Ratio EC50 [1]: 2; EC50 [2]: 0.91 µM; EC50 (PC-3M): 2.6 µM |
| COC(=O)Nc1nc2cc(C(=O)c3ccc(F)cc3)ccc2[nH]1 [FLUBENDAZOLE] | – | – | – | – | – | – | Ratio EC50 [1]: 2; EC50 [2]: 0.67 µM; EC50 (PC-3M): 1.43 µM |
